Several values for one entry are separate records, joined by “and”; a condition that tells them apart may be missing. Identical values can stand only once. Like-named read-outs stand apart in the source and are kept apart here.

Data set [1] has as its system insulin receptors on MDCK cells. Nature of the data set: [125I]insulin binding to basal or apical surface of MDCK cells. Further details: species or system canine. The note with it: Hepes buffer, 15 C.
Data set [2] has as its system MDCK cells. It counts as in vitro ADME, canine. In outline:
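MDCK monolayers on nitrocellulose Millicell filters, 5–7 d after plating (1.8–2.0×10^6 cells/well at confluence). Both sides washed with PBS pH 7.4. Chloramine-T-iodinated EGF tracer added to one side at 4°C, then held at 4, 15 or 37°C, with [14C]inulin (50,000 cpm) as leak marker. In a second format, tracer was bound basally 2.5 h at 4°C, washed, and moved to 37°C. Triplicate wells, mean ± SD.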

The target in data set [3] is T1, EGF receptor on MDCK cells (Canis lupus familiaris, UniProt A0A8I3RYJ5). In kind it is binding, canine. The note with it: for EGF bound, % of the total tracer added: 4 C, 50,000 cpm [125I]EGF. In a few lines:
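Confluent MDCK filter monolayers (1.8–2.0×10^6 cells/well) washed three times with cold PBS. Hepes buffer (50 mM Hepes, 1% BSA, pH 7.4) added both sides. 50,000 cpm [125I]EGF (194 µCi/µg) plus unlabeled EGF 1–200 ng/ml applied to apical or basal side. Incubated 6 h at 4°C, then washed. Filters excised and gamma-counted. Scatchard analysis.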

A short description of data set [4]: Diffusion across nitrocellulose filter of empty chambers. It counts as in vitro ADME. The note with it: empty chamber, nitrocellulose filter without cells; 2 h; ~50,000 cpm tracer.
Data set [5] addresses T1, EGF receptor on MDCK cells. It counts as cell-based, canine. In outline: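 MDCK monolayers on 0.45-µm nitrocellulose filter chambers, used 5–7 d after plating. Hepes buffer pH 7.4. 50,000 cpm (0.137 ng) chloramine-T-iodinated EGF plus 50,000 cpm [14C]inulin leakage marker added apically or basally. Opposite side sampled every 30 min with buffer replacement. Cumulative counts expressed as % of tracer added. Antibody 1:100 preincubated basally 60 min at 37°C, sampled over 4.5 h. Triplicate wells.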

Take insulin: in data set [1], the Binding of insulin result is reported as “failed to detect binding”. Also, the “Transport in either direction (in words)” value in data set [2] (MDCK monolayer, basal-to-apical and apical-to-basal) is “not observed”.

Consider epidermal growth factor [EGF], for which the “EGF bound, % of the total tracer added” value in data set [3] (apical surface of MDCK cells) was < 1% and 0.8%; in data set [3] (basal surface of MDCK cells, binding maximal within 4 h), 6.5% and ~ 6%. Moreover, in data set [3] (basal surface of MDCK cells, 6 h at 4 C, competition with [125I]EGF), the “Concentration of cold EGF that inhibited binding by 50%” value stood at 5 ng/mL. In addition, the “Transport of EGF basal-to-apical at 4 C (in words)” value in data set [2] (4 C versus 37 C, mean of triplicate wells) is listed as “even further decreased”. Also, the “Transport of EGF basal-to-apical at 15 C (in words)” value in data set [2] (15 C versus 37 C, mean of triplicate wells) is “markedly decreased”. The “Transport in the apical-to-basal direction (in words)” value in data set [2] (MDCK monolayer) is reported as “No transport”. Further, the “Time to appearance of EGF at the apical surface after warming” value in data set [2] (pre-bound tracer on basal surface, warmed from 4 C to 37 C) is given as at most 15 min. For the same substance, in data set [4], the “Diffusion across the membrane, % of the total added” value amounted to 22%. The “Effect of unlabeled EGF on transport of tracer EGF, basal-to-apical” value in data set [5] (0.85 nM (5 ng/ml) unlabeled EGF) is recorded as “substantial de- crease”. The “Effect of unlabeled EGF on transcytosis of labeled EGF, apical-to-basal” value in data set [5] (110 nM cold EGF) is listed as “no effect”. Moreover, the “Effect of unlabeled EGF on transcytosis of labeled EGF, basal-to-apical” value in data set [5] (110 nM unlabeled EGF) is given as “completely inhibited”.
